# Test results published in the RNAGym collection of RNA variant scans (doi:10.1126/science.aae0568).
# Variants at the floor of the assay were thinned out.
# B1: tRNA (parent)
# chain: GUUCCGUUGGCGUAAUGGUAACGCGUCUCCCUCCUAAGGAGAAGACUGCGGGUUCGAGUCCCGUACGGAACG
# Variants of: B1
# Assay: yeast fitness relative to wild type (ratio to wild type); higher = fitter; tRNA-Arg(CCU), competitive growth, 37 C, YPD
# Method in brief: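 Start and end populations of a pooled competition were compared by 100-nucleotide paired-end sequencing of gene amplicons. The Saccharomyces cerevisiae strains carried tRNA-Arg(CCU) gene variants at the native genomic locus, synthesised with a 3% per-site mutation rate at 69 sites, and competed in YPD at 37°C for 24 hours in six parallel replicates. Darwinian fitness relative to wild type was based on the change in genotype frequencies. Genotypes required ≥ 100 starting reads, and estimates < 0.5 were set to 0.5.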
row,Variant,yeast fitness
1,GUUCCGUUGGCGUAAUGGUAACGCGUCUCCCUCCUAAGGAGCAGUUUGCGGGUUCGAGUCCCGUACGGAACG [A42C A45U C46U],0.861
2,GUUCCGUUGGCGUAAUGGUAACGCGUCUCCCUCCUAAGGAGCAGACGGCGGGUUCGAGUCCCGUACGGAACG [A42C U47G],0.607
3,GUUCCGUUGGCGUAAUGGUAACGCGUCUCCCUCCUAAGGAGCAGACUGCGGGUUCGAGUCCCCUACGGCACG [A42C G63C A69C],≤ 0.5
4,GUUCCGUUGGCGUAAUGGUAACGCGUCUCCCUCCUAAGGAGCAGACUGCGGGUUCGAGUCCCGUACGAAACG [A42C G68A],0.898
5,GUUCCGUUGGCGUAAUGGUAACGCGUCUCCCUCCUAAGGAGCAGACUGCGGGUUCGAGUCCCGUACGUAACG [A42C G68U],0.873
6,GUUCCGUUGGCGUAAUGGUAACGCGUCUCCCUCCUAAGGAGCAGCCUGCGGCUUCGAGUCCCGUACGGAACG [A42C A45C G52C],≤ 0.5
7,GUUCCGUUGGCGUAAUGGUAACGCGUCUCCCUCCUAAGGAUAAGUCUGUGGGUUCGAGUCGCGUACGGAACG [G41U A45U C49U C61G],≤ 0.5
8,GUUCCGUUGGCGUAAUGGUAACGCGUCUCCCUCCUAAGGAGCAGACUGCGGGUUGGCGUCCUGUACGGAACG [A42C C55G A57C C62U],≤ 0.5
9,GUUCCGUUGGCGUAAUGGUAACGCGUCUCCCUCCUAAGGAGCAGGCUGCGGGUUCGAGUCCCGUACGGAACG [A42C A45G],0.95
10,GUUCCGUUGGCGUAAUGGUAACGCGUCUCCCUCCUAAGGAGCAGACUGAGGGUUCGAGUCCCGUAAGGAACG [A42C C49A C66A],≤ 0.5
11,GUUCCGUUGGCGUAAUGGUAACGCGUCUCCCUCCUAAGGAGCAGAGUGCGGGUUCGAGUCCCGUAAGGAACG [A42C C46G C66A],0.552
12,GUUCCGUUGGCGUAAUGGUAACGCGUCUCCCUCCUAAGGACAAGACUGCGCGUUCGAGUCCCGUACGGAACG [G41C G51C],0.52
13,GUUCCGUUGGCGUAAUGGUAACGCGUCUCCCUCCUAAGGAGCAGACUGCGGGUUCGAAUCCAGUACGGAACG [A42C G58A C62A],≤ 0.5
14,GUUCCGUUGGCGUAAUGGUAACGCGUCUCCCUCCUAAGGAGCAGACUGCGGGUUCGCGUCACGUACGGAACG [A42C A57C C61A],≤ 0.5
15,GUUCCGUUGGCGUAAUGGUAACGCGUCUCCCUCCUAAGGAGCAGACUGCGGGUUCGAGUCCCGGACGGAACG [A42C U64G],0.596
16,GUUCCGUUGGCGUAAUGGUAACGCGUCUCCCUCCUAAGGAGCAGACAGCGGGUUCGAGUCCCCUACGGCACG [A42C U47A G63C A69C],0.578
17,GUUCCGUUGGCGUAAUGGUAACGCGUCUCCCUCCUAAGGAGCAGACUGCGGGUUCGAGUCCCGUACGGAACG [A42C],0.967
18,GUUCCGUUGGCGUAAUGGUAACGCGUCUCCCUCCUAAGGAGCAGACUGCGGGUUCGAGUUCCGUACGAAACG [A42C C60U G68A],≤ 0.5
19,GUUCCGUUGGCGUAAUGGUAACGCGUCUCCCUCCUAAGGACAAGACUGCGGGUUCGAAUCACGUACGGAACG [G41C G58A C61A],≤ 0.5

row,Variant,yeast fitness
1,GUUCCGUUGGCGUAAUGGUAACGCGUCUCCCUCCUAAGGAGCAGACUGCGGGUUCGAGUCCCGUACGGUACG [A42C A69U],0.927
2,GUUCCGUUGGCGUAAUGGUAACGCGUCUCCCUCCUAAGGAGCAGACUGCGGGUUCGAGUCCCGUACGGGACG [A42C A69G],0.97
3,GUUCCGUUGGCGUAAUGGUAACGCGUCUCCCUCCUAAGGAGCAGACUGCGAGUUCGAGUCCCGUACGGACCG [A42C G51A A70C],0.578
4,GUUCCGUUGGCGUAAUGGUAACGCGUCUCCCUCCUAAGGAGCAGACUGCGGGUUGGAGUCCCGUACGGAACG [A42C C55G],0.612
5,GUUCCGUUGGCGUAAUGGUAACGCGUCUCCCUCCUAAGGAGCAGACUGCGGGUUUGAGUCCCGUACGGAACG [A42C C55U],0.744
6,GUUCCGUUGGCGUAAUGGUAACGCGUCUCCCUCCUAAGGACAAGACUCCGGGUUCGAGUCCCGUACGGAACG [G41C G48C],0.813
7,GUUCCGUUGGCGUAAUGGUAACGCGUCUCCCUCCUAAGGAGCAGACUGCGGGAACGAGUCCCGUACGGAACG [A42C U53A U54A],≤ 0.5
8,GUUCCGUUGGCGUAAUGGUAACGCGUCUCCCUCCUAAGGAGCAGCCUACGGGUUCGAGUCCCGUACGGAACG [A42C A45C G48A],0.958
9,GUUCCGUUGGCGUAAUGGUAACGCGUCUCCCUCCUAAGGAGCAGACUGCGGGUUCGAGUCCCGUACGGAUCG [A42C A70U],1.02
10,GUUCCGUUGGCGUAAUGGUAACGCGUCUCCCUCCUAAGGACAAGACUGCGGGUUCAAGUCCCGUACGGAACG [G41C G56A],0.825
11,GUUCCGUUGGCGUAAUGGUAACGCGUCUCCCUCCUAAGGAGCAGACCGCGGGUUCGAGUCCCAUACGGAACG [A42C U47C G63A],0.692
12,GUUCCGUUGGCGUAAUGGUAACGCGUCUCCCUCCUAAGGAGCAGACUGCGGGUUCGAGUCUCGUACGGAACG [A42C C61U],0.668
13,GUUCCGUUGGCGUAAUGGUAACGCGUCUCCCUCCUAAGGAGCAGACUGCGGGUUCGAGGCCCGUACGGAACG [A42C U59G],0.752
14,GUUCCGUUGGCGUAAUGGUAACGCGUCUCCCUCCUAAGGAGCAGACUGCGGGUUCGAGACCCGUACGGAACG [A42C U59A],0.764
15,GUUCCGUUGGCGUAAUGGUAACGCGUCUCCCUCCUAAGGAGCAGAAUGCGGGUUCGAGUCCCGUACGGAACG [A42C C46A],0.783
16,GUUCCGUUGGCGUAAUGGUAACGCGUCUCCCUCCUAAGGAGCAGAGUGCGGGUUCGAGUCCCGUACGGAACG [A42C C46G],0.753
17,GUUCCGUUGGCGUAAUGGUAACGCGUCUCCCUCCUAAGGAGCAGACUGGAGGUUCGAGUCCCGUACGGAACG [A42C C49G G50A],0.507
18,GUUCCGUUGGCGUAAUGGUAACGCGUCUCCCUCCUAAGGACAAGACUGCGGCUUCGAGUCCCGUACGGCACG [G41C G52C A69C],≤ 0.5
